Calls of active or inactive are those of the source. No cut-off for these calls is given here.
Key:
[1] = biological target: T1, von Hippel-Lindau disease tumor suppressor/1-phosphatidylinositol 3-phosphate 5-kinase (Homo sapiens) (UniProt Q9Y2I7+P40337); assay: PROTAC activity at VHL/PIKfyve in human VCaP cells assessed as downregulation of PIKfyve expression at 300 nM measured after 4 hrs by TMT-labeled mass spectrometry; format: cell-based
Outline: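 VCaP cells plated 3×10^6 per well overnight, then DMSO or 300 nM for 4 h; TMT-labeled quantitative global proteomics, mass-spec quantification of PIKfyve and lipid kinases.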

CWR22R [2] = assay: Inhibition of autophagy in human 22Rv1 cells assessed as increase in p62 expression incubated for 24 hrs by immunoblot analysis; format: functional, cell-based; conditions: dose 10-3000 nM
Outline: (§1)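 22RV1, LNCaP or PC3 cells (5% CO2, 37 °C) exposed to increasing concentrations for 24 h; RIPA lysates with protease/phosphatase inhibitors, 4–12% Bis-Tris SDS-PAGE, PVDF, milk block, immunoblotted for PIKfyve and autophagy markers LC3A/B and p62, ECL detection.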

VCaP [3] = assay: Antiproliferative activity against human VCaP cells assessed as inhibition of cell proliferation incubated for 4 hrs followed by culturing in compound-free medium for 2 weeks by crystal violet staining based analysis; format: functional
Outline: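 VCaP cells treated 4 h, compound removed, then cultured 2 weeks in drug-free medium; long-term viability by crystal violet staining.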

VCaP [4] = assay: Inhibition of autophagy in human VCaP cells assessed as increase in LC3A/B expression at 300 nM incubated for 4 hrs followed by culturing in compound-free medium for 72 hrs by immunoblot analysis; format: functional, cell-based
Outline: (§2)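 VCaP cells treated 4 h, compounds removed, cultured 72 h in compound-free medium; whole cell lysates immunoblotted for PIKfyve, LC3A/B and GAPDH (RIPA lysis, 4–12% Bis-Tris gels, PVDF, ECL).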

LTL-331R [5] = assay: Antitumor activity against human LTL-331R xenografted in CB17 mouse assessed as induction of tumor cell death at 4 to 10 mg/kg, ip for 4 days by TUNEL assay; format: functional, organism-based; conditions: dose 4-10 mg/kg, time 4.0 day
Outline: (§3)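 LTL-331R prostate cancer PDX; IP once daily for 3 days at 4 or 10 mg/kg in 5% DMSO/95% of 40% hydroxypropyl-β-cyclodextrin (freshly dissolved); tumors collected 24 h after last dose on day 4; whole tumor lysate immunoblotted for PIKfyve, LC3A/B, GAPDH, or TUNEL in situ cell death staining.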

[6] = biological target: T1, von Hippel-Lindau disease tumor suppressor/1-phosphatidylinositol 3-phosphate 5-kinase (Homo sapiens); assay: PROTAC activity at VHL/PIKfyve in human PC-3 cells assessed as downregulation of PIKfyve expression at 10 to 3000 nM measured after 24 hrs by immunoblot analysis; format: cell-based; conditions: dose 10-3000 nM
Outline: (§4)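 22RV1, LNCaP or PC3 cells given increasing concentrations for 24 h; RIPA lysates immunoblotted for PIKfyve with GAPDH loading control, ECL detection.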

[7] = biological target: T1, von Hippel-Lindau disease tumor suppressor/1-phosphatidylinositol 3-phosphate 5-kinase (Homo sapiens); assay: PROTAC activity at VHL/PIKfyve in human VCaP cells assessed as induction of PIKfyve degradation at 0.1 to 1 uM incubated for 24 hrs in presence of proteasome inhibitor, bortezomib by immunoblot analysis; format: cell-based; conditions: dose 0.1-1 µM
Outline: (§5)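 VCaP cells treated 24 h at 0.1 and 1 µM, with or without pretreatment by 1 µM bortezomib; PIKfyve and GAPDH immunoblotted.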

LTL-331R [8] = assay: Antitumor activity against human LTL-331R xenografted in CB17 mouse assessed as inhibition of tumor cell proliferation at 15 mg/kg, ip at 5 days on and 2 days off regimen for 17 days by digital caliper analysis; format: functional, organism-based; conditions: time 17.0 day
Outline: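 LTL-331R PDX; once-daily IP dosing, 5 days on/2 days off for 17 days, vehicle 5% DMSO/95% of 40% hydroxypropyl-β-cyclodextrin; tumors measured at least twice weekly by caliper, volume (π/6)(L×W²); vehicle vs treated compared by two-tailed unpaired t test.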

[9] = biological target: T1, von Hippel-Lindau disease tumor suppressor/1-phosphatidylinositol 3-phosphate 5-kinase (Homo sapiens); assay: PROTAC activity at VHL/PIKfyve in human VCaP cells assessed as induction of PIKfyve degradation at 0.1 uM incubated for 24 hrs by immunoblot analysis; format: cell-based
Outline: (§6)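 VCaP cells treated 24 h at 0.1 or 1.0 µM; percent PIKfyve degradation determined by immunoblotting.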

DU-145 [10] = assay: Induction of massive cytoplasmic vacuolization in human RFP-labeled DU-145 cells at 300 nM incubated for 4 hrs; format: functional, cell-based
Mus musculus = assay: In vivo induction of PIKfyve degradation in tumor of LTL-331R-xenografted CB17 mouse assessed as downregulation of PIKfyve expression at 4 to 10 mg/kg, ip for 4 days by western blot analysis; format: functional, organism-based; conditions: dose 4-10 mg/kg, time 4.0 day; outline: as §3
[11] = biological target: T1, von Hippel-Lindau disease tumor suppressor/1-phosphatidylinositol 3-phosphate 5-kinase (Homo sapiens); assay: PROTAC activity at VHL/PIKfyve in human VCaP cells assessed as induction of PIKfyve degradation at 300 nM incubated for 4 hrs followed by culturing in compound-free medium for 72 hrs by immunoblot analysis; format: cell-based; outline: as §2
CWR22R [12] = assay: Inhibition of autophagy in human 22Rv1 cells assessed as increase in LC3A/B expression incubated for 24 hrs by immunoblot analysis; format: functional, cell-based; conditions: dose 10-3000 nM; outline: as §1
[13] = biological target: T1, von Hippel-Lindau disease tumor suppressor/1-phosphatidylinositol 3-phosphate 5-kinase (Homo sapiens); assay: PROTAC activity at VHL/PIKfyve in human VCaP cells assessed as induction of PIKfyve degradation by measuring half life at 100 nM by immunoblot analysis; format: cell-based
[14] = biological target: T1, von Hippel-Lindau disease tumor suppressor/1-phosphatidylinositol 3-phosphate 5-kinase (Homo sapiens); assay: PROTAC activity at VHL/PIKfyve in human 22RV1 cells assessed as downregulation of PIKfyve expression at 10 to 3000 nM measured after 24 hrs by immunoblot analysis; format: cell-based; conditions: dose 10-3000 nM; outline: as §4
[15] = biological target: T1, von Hippel-Lindau disease tumor suppressor/1-phosphatidylinositol 3-phosphate 5-kinase (Homo sapiens); assay: PROTAC activity at VHL/PIKfyve in human VCaP cells assessed as induction of PIKfyve degradation at 0.1 to 1 uM incubated for 24 hrs by immunoblot analysis; format: cell-based; conditions: dose 0.1-1 µM; outline: as §5
PC-3 [16] = assay: Inhibition of autophagy in human PC-3 cells assessed as increase in LC3A/B expression incubated for 24 hrs by immunoblot analysis; format: functional, cell-based; conditions: dose 10-3000 nM; outline: as §1
[17] = biological target: T1, von Hippel-Lindau disease tumor suppressor/1-phosphatidylinositol 3-phosphate 5-kinase (Homo sapiens); assay: PROTAC activity at VHL/PIKfyve in human VCaP cells assessed as induction of PIKfyve degradation at 1 uM incubated for 24 hrs by immunoblot analysis; format: cell-based; outline: as §6
VCaP [18] = assay: Antiproliferative activity against human VCaP cells assessed as inhibition of cell proliferation incubated for 24 hrs followed by culturing in compound-free medium for 2 weeks by crystal violet staining based analysis; format: functional
Outline: (§7)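 VCaP cells exposed either 24 h then washed and chased 2 weeks in compound-free medium, or continuously for 2 weeks; long-term viability visualized by crystal violet staining; IC50 calculated for each condition.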

[19] = biological target: T1, von Hippel-Lindau disease tumor suppressor/1-phosphatidylinositol 3-phosphate 5-kinase (Homo sapiens); assay: PROTAC activity at VHL/PIKfyve in human VCaP cells assessed as induction of PIKfyve degradation incubated for 24 hrs by immunoblot analysis; format: cell-based
Outline: (§8)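 VCaP cells treated with increasing concentrations for 24 h; PIKfyve and GAPDH immunoblotted; percent remaining PIKfyve plotted to determine DC50 and Dmax.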

LNCaP [20] = assay: Inhibition of autophagy in human LNCaP cells assessed as increase in LC3A/B expression incubated for 24 hrs by immunoblot analysis; format: functional, cell-based; conditions: dose 10-3000 nM; outline: as §1
PC-3 [21] = assay: Inhibition of autophagy in human PC-3 cells assessed as increase in p62 expression incubated for 24 hrs by immunoblot analysis; format: functional, cell-based; conditions: dose 10-3000 nM; outline: as §1
[22] = biological target: T1, von Hippel-Lindau disease tumor suppressor/1-phosphatidylinositol 3-phosphate 5-kinase (Homo sapiens); assay: PROTAC activity at VHL/PIKfyve in human VCaP cells assessed as induction of PIKfyve degradation at 0.1 to 0.3 uM incubated for 24 hrs in presence of PIKfyve inhibitor, apilimod by immunoblot analysis; format: cell-based; conditions: dose 0.1-0.3 µM
Outline: (§9)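 VCaP cells given increasing concentrations of degrader with or without warhead 1 or VHL ligand VL285 for 24 h; immunoblot of PIKfyve and GAPDH.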

[23] = biological target: T1, von Hippel-Lindau disease tumor suppressor/1-phosphatidylinositol 3-phosphate 5-kinase (Homo sapiens); assay: PROTAC activity at VHL/PIKfyve in human VCaP cells assessed as induction of PIKfyve degradation at 0.1 to 0.3 uM incubated for 24 hrs in presence of VHL ligand, VL285 by immunoblot analysis; format: cell-based; conditions: dose 0.1-0.3 µM; outline: as §9
[24] = biological target: T1, von Hippel-Lindau disease tumor suppressor/1-phosphatidylinositol 3-phosphate 5-kinase (Homo sapiens); assay: PROTAC activity at VHL/PIKfyve in human VCaP cells assessed as maximal induction of PIKfyve degradation incubated for 24 hrs by immunoblot analysis relative to control; format: cell-based; outline: as §8
VCaP [25] = assay: Antiproliferative activity against human VCaP cells assessed as inhibition of cell proliferation incubated for 2 weeks by crystal violet staining based analysis; format: functional; conditions: 336 h; outline: as §7
LNCaP [26] = assay: Inhibition of autophagy in human LNCaP cells assessed as increase in p62 expression incubated for 24 hrs by immunoblot analysis; format: functional, cell-based; conditions: dose 10-3000 nM; outline: as §1
DU-145 [27] = assay: Induction of massive cytoplasmic vacuolization in human RFP-labeled DU-145 cells incubated for 24 hrs; format: functional, cell-based; conditions: dose 100-3000 nM
Outline: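 RFP-labeled DU145 cells treated 24 h (300 nM shown); vacuole area per cell quantified from images.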

[28] = biological target: T1, von Hippel-Lindau disease tumor suppressor/1-phosphatidylinositol 3-phosphate 5-kinase (Homo sapiens); assay: PROTAC activity at VHL/PIKfyve in human LNCaP cells assessed as downregulation of PIKfyve expression at 10 to 3000 nM measured after 24 hrs by immunoblot analysis; format: cell-based; conditions: dose 10-3000 nM; outline: as §4

T1 sequence (P40337 whole entry partner): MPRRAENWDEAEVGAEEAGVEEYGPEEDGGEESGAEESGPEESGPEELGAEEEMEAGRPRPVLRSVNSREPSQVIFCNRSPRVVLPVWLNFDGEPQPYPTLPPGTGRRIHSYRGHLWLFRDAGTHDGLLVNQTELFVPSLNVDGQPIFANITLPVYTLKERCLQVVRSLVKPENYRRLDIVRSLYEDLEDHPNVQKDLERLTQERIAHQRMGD
T1 sequence (Q9Y2I7 2-2098 limits assumed): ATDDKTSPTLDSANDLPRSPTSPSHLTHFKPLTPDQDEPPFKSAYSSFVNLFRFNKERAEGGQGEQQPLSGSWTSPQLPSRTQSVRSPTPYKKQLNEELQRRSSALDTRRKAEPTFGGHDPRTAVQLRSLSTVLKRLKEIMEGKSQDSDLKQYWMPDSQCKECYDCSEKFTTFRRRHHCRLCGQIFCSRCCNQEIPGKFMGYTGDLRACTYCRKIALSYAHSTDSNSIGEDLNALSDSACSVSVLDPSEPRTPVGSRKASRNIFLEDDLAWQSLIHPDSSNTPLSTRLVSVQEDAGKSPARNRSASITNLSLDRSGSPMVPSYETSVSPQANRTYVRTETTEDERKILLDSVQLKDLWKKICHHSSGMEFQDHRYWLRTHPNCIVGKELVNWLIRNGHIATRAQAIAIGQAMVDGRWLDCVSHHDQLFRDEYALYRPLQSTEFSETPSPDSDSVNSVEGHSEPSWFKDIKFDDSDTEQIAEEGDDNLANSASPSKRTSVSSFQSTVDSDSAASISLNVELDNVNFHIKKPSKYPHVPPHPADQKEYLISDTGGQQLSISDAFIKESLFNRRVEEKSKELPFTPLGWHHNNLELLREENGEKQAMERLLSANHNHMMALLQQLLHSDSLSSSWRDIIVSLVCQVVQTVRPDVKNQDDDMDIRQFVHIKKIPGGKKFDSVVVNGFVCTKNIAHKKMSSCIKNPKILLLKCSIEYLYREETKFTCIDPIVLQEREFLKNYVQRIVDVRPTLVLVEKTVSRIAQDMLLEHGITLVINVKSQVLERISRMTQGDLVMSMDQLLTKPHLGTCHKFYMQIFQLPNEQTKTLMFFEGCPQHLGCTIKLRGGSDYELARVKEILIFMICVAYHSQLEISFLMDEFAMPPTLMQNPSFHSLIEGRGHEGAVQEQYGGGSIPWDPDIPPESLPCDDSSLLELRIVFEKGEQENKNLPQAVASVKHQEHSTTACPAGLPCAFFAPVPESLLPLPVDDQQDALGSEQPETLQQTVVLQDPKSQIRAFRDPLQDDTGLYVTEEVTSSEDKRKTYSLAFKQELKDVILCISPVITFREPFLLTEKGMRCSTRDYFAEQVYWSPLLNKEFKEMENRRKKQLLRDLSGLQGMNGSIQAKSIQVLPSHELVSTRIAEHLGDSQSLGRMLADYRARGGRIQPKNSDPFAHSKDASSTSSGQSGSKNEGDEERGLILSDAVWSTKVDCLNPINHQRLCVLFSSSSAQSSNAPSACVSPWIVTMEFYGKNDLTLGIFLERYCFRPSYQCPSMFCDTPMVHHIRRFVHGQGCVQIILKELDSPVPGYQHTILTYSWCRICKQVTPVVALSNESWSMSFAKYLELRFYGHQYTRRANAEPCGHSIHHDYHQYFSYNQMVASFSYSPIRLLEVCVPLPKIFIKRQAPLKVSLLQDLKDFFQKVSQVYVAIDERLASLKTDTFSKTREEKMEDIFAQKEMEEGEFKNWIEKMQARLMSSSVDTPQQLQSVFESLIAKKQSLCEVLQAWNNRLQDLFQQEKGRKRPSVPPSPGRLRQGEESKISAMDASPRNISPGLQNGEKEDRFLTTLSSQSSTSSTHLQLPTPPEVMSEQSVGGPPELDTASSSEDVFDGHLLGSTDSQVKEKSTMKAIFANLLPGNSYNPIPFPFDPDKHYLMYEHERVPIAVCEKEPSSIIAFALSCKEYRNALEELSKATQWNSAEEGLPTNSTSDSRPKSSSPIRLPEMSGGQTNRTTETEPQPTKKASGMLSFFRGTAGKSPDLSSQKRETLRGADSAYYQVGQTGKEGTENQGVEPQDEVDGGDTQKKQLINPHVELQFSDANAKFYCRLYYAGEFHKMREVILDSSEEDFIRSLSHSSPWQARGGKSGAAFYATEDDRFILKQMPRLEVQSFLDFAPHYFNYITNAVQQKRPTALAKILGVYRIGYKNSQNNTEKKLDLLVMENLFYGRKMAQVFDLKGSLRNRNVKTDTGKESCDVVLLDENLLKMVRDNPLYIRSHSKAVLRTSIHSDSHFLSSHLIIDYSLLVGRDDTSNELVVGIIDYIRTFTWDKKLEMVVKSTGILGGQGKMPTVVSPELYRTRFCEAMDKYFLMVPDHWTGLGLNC

Activity [1]: Active
IC50 (VCaP [3]): 1200 nM
Activity [6]: Active
Activity [7]: inactive
Activity [9]: 97%
Activity [11]: Active
T1/2 [13]: 1.5 h
Activity [14]: Active
Activity [15]: Active
Activity [17]: 91%
IC50 (VCaP [18]): 522 nM
Activity [19]: Dose-Dependent Effect
Activity [22]: inactive
Activity [23]: inactive
Activity [24]: 97.9%
IC50 (VCaP [25]): 55.9 nM
Activity [28]: Active
SMILES: Cc1cccc(/C=N/Nc2cc(N3CCOCC3)nc(OCCc3ccc(NC(=O)CCCCC(=O)N[C@H](C(=O)N4C[C@H](O)C[C@H]4C(=O)NCc4ccc(-c5scnc5C)cc4)C(C)(C)C)cc3)n2)c1
inhibition (CWR22R [2]): Dose-Dependent Effect
inhibition (VCaP [4]): Active
Activity (LTL-331R [5]): Active
Activity (LTL-331R [8]): Active
Activity (DU-145 [10]): Active
Activity (Mus musculus): Active
inhibition (CWR22R [12]): Dose-Dependent Effect
inhibition (PC-3 [16]): Dose-Dependent Effect
inhibition (LNCaP [20]): Dose-Dependent Effect
inhibition (PC-3 [21]): Dose-Dependent Effect
inhibition (LNCaP [26]): Dose-Dependent Effect
Activity (DU-145 [27]): Dose-Dependent Effect

— ChEMBL document CHEMBL5321284, “Discovery of a First-in-Class Degrader for the Lipid Kinase PIKfyve” (J Med Chem, 2023)
